An excerpt weighted towards active compounds, which were near 2.2% of everything screened.
FGF22 binding: binders of recombinant human FGF22 by thermal shift; Q9HCT0; SYPRO orange fluorescence; percent of sucrose octasulfate shift, DMSO zero; activity (Tm shift, normalised), % at 9.99 µM; 1.5% of 340,000 active;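 active means mean Tm shift, scaled 0 neutral to 100 positive control, at about 1.3% or above, every replicate too, limit read from the data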
Target sequence (Q9HCT0 whole entry, looked up): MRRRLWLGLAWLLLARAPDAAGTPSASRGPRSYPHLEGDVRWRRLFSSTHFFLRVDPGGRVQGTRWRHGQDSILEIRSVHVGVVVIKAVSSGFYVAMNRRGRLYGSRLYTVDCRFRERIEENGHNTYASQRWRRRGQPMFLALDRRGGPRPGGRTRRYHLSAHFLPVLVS
PGC1a acetyl inh: modulators of PGC1a acetylation. 0.17% of 350,000 active. U2OS PGC1a acetylation, AlphaScreen anti-acetyl-lysine; with virally co-expressed GCN5 acetyltransferase. inhibition, % at 15.6 µM;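 active means every replicate shows inhibition of at least 40%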
SIRT5 inh: inhibitors of human sirtuin-5 desuccinylase. Purified SirT5, succinyl-peptide AMC, trypsin-coupled fluorescence. inhibition, % at 15 µM. 1.1% of 330,000 active. AID 652115; in the data active means inhibition above about 15%
Target sequence (Q9NXA8 whole entry, looked up): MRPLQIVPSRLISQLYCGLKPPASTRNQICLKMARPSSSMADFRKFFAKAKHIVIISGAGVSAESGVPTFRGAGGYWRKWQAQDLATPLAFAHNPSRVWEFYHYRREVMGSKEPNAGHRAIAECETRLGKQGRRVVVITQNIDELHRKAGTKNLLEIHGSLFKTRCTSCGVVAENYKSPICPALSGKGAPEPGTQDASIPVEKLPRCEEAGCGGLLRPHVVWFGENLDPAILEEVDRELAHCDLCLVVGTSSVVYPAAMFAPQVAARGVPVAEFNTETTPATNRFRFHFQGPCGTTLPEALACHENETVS
FN deposit inh: fibronectin deposition inhibition | AH1F fibroblasts, Alexa488-fibronectin deposition fluorescence, overnight | inhibition, % at 12.6 µM | 0.086% of 350,000 active | AID 743247;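 active means mean inhibition across replicates of 30% or more, regardless of how many single replicates reach that level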
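material = AH1F fibroblast monolayer depositing Alexa488-labelled fibronectin into matrix | amount = 10000 AH1F cells/well | buffer or medium = DMEM plus 2% serum, read in PBS | incubation = 1 h cell adhesion before compound, then overnight fibronectin incubation | detection = fluorescence at 485 nm excitation, 525 nm emission | evaluation = percent inhibition as loss of matrix-bound fibronectin fluorescence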
ERAP1 inh: blocks human ERAP1 aminopeptidase activity | Q9NZ08 | recombinant ERAP1, Leu-AMC fluorescence, 60 min | inhibition, % at 10.7 µM | 0.15% of 340,000 active | AID 652197;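 active means mean replicate inhibition of at least 30%, or all replicates individually reaching that 30% level; inactive means mean below 30% and not every replicate reaching it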
Hits are given with their value; - = inactive; . = not tested or not shown.

SMILES	FGF22 binding	PGC1a acetyl inh	SIRT5 inh	FN deposit inh	ERAP1 inh
CCN1CCN(C(c2ccccc2)c2nnnn2Cc2ccccc2)CC1 (stereo not given)	.	-	.	33	.
Cc1ccc(S(=O)(=O)Nc2ccccc2C(O)c2ccccc2)cc1 (stereo not given)	-	-	-	-	-
CCc1ccc(CN(C)C(=O)C2CCC(=O)N(Cc3ccccn3)C2)cc1 (stereo not given)	-	.	31	-	-
C[C@@H]1CN([C@H](C)CO)S(=O)(=O)c2ccc(C3=CCCCC3)cc2O[C@H]1CN(C)Cc1ccccc1	.	43	-	-	.
O=C(Nc1ccc(Cl)cc1)N1CCN(c2ncccn2)CC1	-	-	-	.	-
C[C@@H](NC(=O)C[C@H]1CC[C@@H]2[C@H](COC[C@H](O)CN2C(=O)Nc2cc(Cl)cc(Cl)c2)O1)c1ccccc1	-	-	-	-	-
CCc1nc(CN2CCCC(C(=O)c3ccc4c5c(cccc35)CC4)C2)c(C)[nH]1 (stereo not given)	44	.	-	-	-
COc1ccc(-c2cc(-c3ccccc3)c(C#N)c(S(C)=O)n2)cc1 (stereo not given)	.	85.0	.	-	.
Cc1ccc(-n2nc(C)c(/C=N/NC(=O)c3cccnc3)c2Cl)cc1	-	-	-	-	-
O=C(C[C@@H]1C[C@H]2c3cc(NC(=O)NC4CCCCC4)ccc3O[C@H]2[C@H](CO)O1)NCc1ccccc1	-	-	-	-	-
Cc1ccc(S(=O)(=O)Nc2ccc3c(c2)C(=O)N([C@H](C)CO)C[C@H](C)[C@@H](CN(C)Cc2ccc(C(F)(F)F)cc2)OCCCC[C@H](C)O3)cc1	-	-	21	-	-
CCN(CCn1cccn1)Cc1nc(-c2ccccc2)no1	-	.	-	-	-
Cc1ccc(-n2c(O)c(C=NC3CCS(=O)(=O)C3)c3ccccc3c2=O)cc1 (stereo not given)	.	-	.	-	.
c1nc(N2CCCCC2)c2[nH]cnc2n1	-	-	.	-	-
O=C(C[C@H]1CC[C@@H](NS(=O)(=O)c2cccc(F)c2)[C@H](CO)O1)N1CCCCC1	-	-	-	-	-
Cc1ccc(NC(=O)c2nnn(-c3cccc(C(F)(F)F)c3)c2N)cc1	53	.	-	-	-
COc1cccc(C(=O)Nc2ccc3c(c2)OC[C@@H](C)N(C)C[C@H](C)[C@@H](OC)CN(C)C3=O)c1	.	-	-	-	-
C[n+]1ccccc1C1CCCC/C1=N\NC(N)=S (stereo not given)	43	.	-	-	43
C[C@@H]1CCCCO[C@@H](CN(C)Cc2ccc(C(F)(F)F)cc2)[C@@H](C)CN([C@H](C)CO)C(=O)c2cc(NS(=O)(=O)c3ccc(F)cc3)ccc2O1	-	-	-	-	-
O=C(COC(=O)c1ccc(O)cc1)NCC1CCCO1 (stereo not given)	43	-	-	-	-
CCCCCCn1cc(CN2CC(N3CCCC3)CS2(=O)=O)nn1 (stereo not given)	-	.	-	-	-
O=C(NN=Cc1ccccc1Cl)c1ccccc1	-	.	-	-	-
Cc1noc(C)c1NC(=O)Nc1ccc2c(c1)C(=O)N([C@H](C)CO)C[C@H](C)[C@H](CN(C)C(=O)Nc1ccccc1)OCCCC[C@@H](C)O2	-	-	-	-	-
Cc1cccc(C)c1OCC(N)C(C)C (stereo not given)	-	-	-	-	105
O=C1CC(c2ccccc2)CC(O)=C1C=Nc1ccccc1O (stereo not given)	-	.	-	-	-
SMILES	FGF22 binding	PGC1a acetyl inh	SIRT5 inh	FN deposit inh	ERAP1 inh
CCC(CC)c1nnc(NC(=O)C2CCCO2)s1 (stereo not given)	43	.	-	.	-
COc1ccc(S(=O)(=O)N(C)C[C@@H]2Oc3ccc(NC(=O)Nc4ccc(F)cc4)cc3C(=O)N([C@H](C)CO)C[C@@H]2C)cc1	-	-	18	.	-
COc1cccc(S(=O)(=O)Nc2ccc3c(c2)C(=O)N(C)[C@H]2CC[C@H](CC(=O)Nc4cc(F)ccc4F)O[C@@H]2CO3)c1	.	.	.	-	.
Cc1cc(/C=C\c2ccc3cc(N(C)C)ccc3[n+]2C)c(C)n1-c1ccccc1	.	68	.	.	.
COc1ccc(NC(=O)Nc2ccc3c(c2)C(=O)N([C@@H](C)CO)C[C@H](C)[C@H](CN(C)Cc2ccccc2)OCCCC[C@@H](C)O3)cc1	-	-	-	-	-
CCN(CC)CCSc1nc(O)c(-c2ccccc2)c(=O)n1-c1ccccc1	-	.	16	-	-
NC(=O)c1ccc(NC(=O)COc2ccc([N+](=O)[O-])cc2Cl)cc1	43	-	-	-	-
C=CCn1c(=O)/c(=C\c2ccccn2)s/c1=C(/C#N)C(=O)NCC1CCCO1 (stereo not given)	43	-	-	.	-
CS(=O)(=O)Nc1ccc2c(c1)[C@@H]1C[C@H](CC(=O)NCc3ccc(Cl)cc3)O[C@H](CO)[C@@H]1O2	-	-	-	-	-
CN(C)S(=O)(=O)c1ccc(C(=O)NCc2ccco2)cc1	44	-	-	-	-
CCOC(=O)C1=CCN(S(=O)(=O)c2ccc(C)cc2)C1c1ccc(CC)cc1 (stereo not given)	-	-	15.9	-	-
O=S(=O)(c1ccc(F)cc1)c1nc(-c2ccco2)oc1Nc1ccccc1	-	-	112	-	-
CCCN1[C@@H]2Cn3c(ccc(-c4cccnc4)c3=O)[C@H]1[C@@H](C(=O)NCCc1cn(C)cn1)[C@@H]2CO	-	.	-	.	31
COc1ccc(NS(=O)(=O)c2cccc(C(=O)OCC(=O)Nc3cc(C)on3)c2)cc1	.	-	.	-	.
C[C@@H]1CN([C@H](C)CO)C(=O)c2cc(NC(=O)Cc3ccccc3)ccc2O[C@@H](C)CCCCO[C@H]1CN(C)S(=O)(=O)c1ccc(F)cc1	-	-	.	-	.
O=C(O)c1cccc(-n2cccc2/C=C/[N+](=O)[O-])c1	.	-	15.3	-	-
CC(C)CC#Cc1ccc2c(c1)O[C@@H](CN(C)CC1CCOCC1)[C@H](C)CN([C@H](C)CO)S2(=O)=O	-	-	17	.	-
Cc1ccc2nc(NC3=NC(CC(=O)O)C(=O)N3)nc(C)c2c1 (stereo not given)	.	.	44.1	-	-
COC(=O)c1cc(=O)n(-c2ccccc2)c(=Nc2ccccc2)s1	-	.	-	-	-
N#C[C@@H]1[C@H](c2ccccc2-c2ccccc2F)[C@@H](CO)N1C(=O)c1cccc(F)c1	-	-	17.6	-	-
C[C@@H]1CCCCO[C@H](CN(C)C(=O)C2CCCCC2)[C@@H](C)CN([C@H](C)CO)C(=O)c2cc(NC(=O)Nc3cccc4ccccc34)ccc2O1	1.3	-	-	.	-
CCOc1ccc(Nc2nc(N)nc(CN3CCN(c4ccccc4F)CC3)n2)cc1	43.7	-	-	-	-
Clc1ccc(CNc2ncnc3[nH]ncc23)cc1Cl	-	-	.	-	-
COc1cccc(-c2cn(CC[C@H]3CC[C@H](NC(=O)CC4CC4)[C@H](CO)O3)nn2)c1	-	-	-	-	-
C/C=C/c1ccc2c(c1)O[C@@H](CN(C)Cc1ccccc1F)[C@H](C)CN([C@@H](C)CO)S2(=O)=O	-	-	19.4	.	-
C[C@@H]1CN([C@H](C)CO)C(=O)c2c(c3ccccc3n2C)-c2ccccc2CO[C@H]1CN(C)C(=O)c1ccccc1	-	-	-	-	-

Screens as filed in PubChem BioAssay.
